According to ChEMBL document CHEMBL1131637, “Novel and selective 5-HT2C/2B receptor antagonists as potential anxiolytic agents: synthesis, quantitative structure-activity relationships, and molecular modeling of substituted 1-(3-pyridylcarbamoyl)indolines” (J Med Chem, 1998):

Assays:
[1] = target: 5-hydroxytryptamine receptor 2A (Homo sapiens, UniProt P28223); assay: Binding affinity towards human 5-hydroxytryptamine 2A receptor expressed in HEK 293 cells using [3H]ketanserin as radioligand; format: cell-based, HEK293
Method in brief: (§1)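 Radioligand binding on human cloned receptors stably expressed in HEK 293 cells; 5-HT2A labelled with [3H]ketanserin, 5-HT2B with [3H]-5-HT. Values are means of at least two determinations, each within 0.2 log unit of the mean.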

[2] = target: T1, 5-hydroxytryptamine receptor 2C (Homo sapiens, UniProt P28335); assay: Binding affinity towards cloned human 5-hydroxytryptamine 2C receptor expressed in HEK 293 cells using [3H]mesulergine as radioligand; format: cell-based, HEK293
T1 sequence (P28335 whole entry): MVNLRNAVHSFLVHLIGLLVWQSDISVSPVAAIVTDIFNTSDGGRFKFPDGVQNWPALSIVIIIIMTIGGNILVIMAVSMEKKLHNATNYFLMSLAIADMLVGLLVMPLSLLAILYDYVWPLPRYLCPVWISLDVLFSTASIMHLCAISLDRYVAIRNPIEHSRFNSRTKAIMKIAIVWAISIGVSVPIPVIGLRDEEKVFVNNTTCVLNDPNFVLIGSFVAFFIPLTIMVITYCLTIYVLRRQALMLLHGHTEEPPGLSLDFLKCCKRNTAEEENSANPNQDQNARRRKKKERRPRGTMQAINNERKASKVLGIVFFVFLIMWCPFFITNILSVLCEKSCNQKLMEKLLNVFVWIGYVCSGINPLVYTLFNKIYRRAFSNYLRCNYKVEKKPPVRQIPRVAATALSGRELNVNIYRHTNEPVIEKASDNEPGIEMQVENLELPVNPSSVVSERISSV

[3] = species: Rattus norvegicus; assay: The dose required to reverse […]- induced hypolocomotion in rat by 50 %; format: functional; conditions: ip, 0.5 h, read-out: ID50 (the source's name)
[4] = target: 5-hydroxytryptamine receptor 2B (Homo sapiens, UniProt P41595); assay: Binding affinity towards cloned human 5-hydroxytryptamine 2B receptor expressed in HEK 293 cells using [3H]5-HT as radioligand; format: cell-based, HEK293; method in brief: as §1
[5] = test system: Rattus norvegicus; assay: Percentage change punished lever presses from mean score on 6-8 rats at 0.2 mg/kg po1h pretest; format: functional
[6] = test system: Rattus norvegicus; assay: Percentage change punished lever presses from mean score on 6-8 rats(P<0.001) at 0.5 mg/kg po1h pretest; format: functional
[7] = test system: Rattus norvegicus; assay: Percentage change punished lever presses from mean score on 6-8 rats(P<0.001) at 1 mg/kg po1h pretest; format: functional
[8] = test system: Rattus norvegicus; assay: Percentage change punished lever presses from mean score on 6-8 rats(P<0.001) at 2 mg/kg po1h pretest; format: functional
[9] = test system: Rattus norvegicus; assay: Percentage change punished lever presses from mean score on 6-8 rats(P<0.001) at 5 mg/kg po1h pretest; format: functional
[10] = test system: Rattus norvegicus; assay: Percentage change unpunished lever presses from mean score on 6-8 rats at 0.2 mg/kg po1h pretest; format: functional
[11] = test system: Rattus norvegicus; assay: Percentage change unpunished lever presses from mean score on 6-8 rats at 0.5 mg/kg po1h pretest; format: functional
[12] = test system: Rattus norvegicus; assay: Percentage change unpunished lever presses from mean score on 6-8 rats at 1 mg/kg po1h pretest; format: functional
[13] = test system: Rattus norvegicus; assay: Percentage change unpunished lever presses from mean score on 6-8 rats at 2 mg/kg po1h pretest; format: functional
[14] = test system: Rattus norvegicus; assay: Percentage change unpunished lever presses from mean score on 6-8 rats at 5 mg/kg po1h pretest; format: functional
[15] = test system: Rattus norvegicus; assay: Percentage change punished lever presses from mean score on 6-8 rats at 0.5 mg/kg po1h pretest; format: functional
[16] = test system: Rattus norvegicus; assay: Percentage change punished lever presses from mean score on 6-8 ratsP<0.001) at 10 mg/kg po1h pretest; format: functional
[17] = test system: Rattus norvegicus; assay: Percentage change punished lever presses from mean score on 6-8 ratsP<0.001) at 20 mg/kg po1h pretest; format: functional
[18] = test system: Rattus norvegicus; assay: Percentage change punished lever presses from mean score on 6-8 ratsP<0.001) at 2 mg/kg po1h pretest; format: functional
[19] = test system: Rattus norvegicus; assay: Percentage change punished lever presses from mean score on 6-8 ratsP<0.001) at 5 mg/kg po1h pretest; format: functional
[20] = test system: Rattus norvegicus; assay: Percentage change unpunished lever presses from mean score on 6-8 rats at 10 mg/kg po1h pretest; format: functional
[21] = test system: Rattus norvegicus; assay: Percentage change unpunished lever presses from mean score on 6-8 rats(P<0.01) at 20 mg/kg po1h pretest; format: functional
[22] = test system: Rattus norvegicus; assay: Percentage change unpunished lever presses from mean score on 6-8 rats(P<0.05) at 2 mg/kg po1h pretest; format: functional

Sequence of 5-hydroxytryptamine receptor 2A (P28223 whole entry): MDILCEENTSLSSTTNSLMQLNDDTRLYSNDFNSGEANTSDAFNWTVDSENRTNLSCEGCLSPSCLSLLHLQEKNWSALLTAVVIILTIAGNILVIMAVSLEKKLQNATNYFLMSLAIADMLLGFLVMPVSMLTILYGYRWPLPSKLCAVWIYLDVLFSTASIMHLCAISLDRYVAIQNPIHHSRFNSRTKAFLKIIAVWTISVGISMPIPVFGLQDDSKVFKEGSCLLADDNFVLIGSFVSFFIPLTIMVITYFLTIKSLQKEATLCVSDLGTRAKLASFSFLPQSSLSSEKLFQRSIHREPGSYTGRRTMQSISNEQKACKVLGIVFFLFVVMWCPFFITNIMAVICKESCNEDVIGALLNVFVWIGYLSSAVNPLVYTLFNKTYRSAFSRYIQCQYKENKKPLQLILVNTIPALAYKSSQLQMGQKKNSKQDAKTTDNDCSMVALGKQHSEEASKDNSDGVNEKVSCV
Sequence of 5-hydroxytryptamine receptor 2B (P41595 whole entry): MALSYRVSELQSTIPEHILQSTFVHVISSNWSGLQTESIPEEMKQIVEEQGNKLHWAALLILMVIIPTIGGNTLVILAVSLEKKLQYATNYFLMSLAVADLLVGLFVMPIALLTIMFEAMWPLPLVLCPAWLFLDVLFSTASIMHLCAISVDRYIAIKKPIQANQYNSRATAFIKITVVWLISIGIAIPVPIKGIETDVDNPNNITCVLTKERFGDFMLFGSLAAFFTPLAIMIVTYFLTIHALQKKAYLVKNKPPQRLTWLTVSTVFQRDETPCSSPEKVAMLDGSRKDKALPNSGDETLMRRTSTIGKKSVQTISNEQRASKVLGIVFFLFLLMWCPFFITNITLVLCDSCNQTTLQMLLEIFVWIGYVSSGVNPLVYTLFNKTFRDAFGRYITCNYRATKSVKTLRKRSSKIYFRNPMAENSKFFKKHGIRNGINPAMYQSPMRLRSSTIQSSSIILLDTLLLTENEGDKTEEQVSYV

Structure (SMILES) | Ki [1] | Ki [2] | other results
O=C(Nc1cccnc1)N1CCc2ccc(Cl)c(Cl)c21 | 5010 nM | 794 nM | 
O=C(Nc1cccnc1)N1CCc2cc([N+](=O)[O-])ccc21 | > 6310 nM | 316 nM | 
Cc1ccc2c(c1I)CCN2C(=O)Nc1cccnc1 | 2510 nM | 25.1 nM | 
O=C(Nc1cccnc1)N1CCc2ccccc21 |  | 1260 nM | 
Cc1ccc2c(c1Br)CCN2C(=O)Nc1cccnc1 | 126 nM | 7.94 nM | 
O=C(Nc1cccnc1)N1CCc2cc(C(F)(F)F)ccc21 | 1260 nM | 31.6 nM | 
CSc1ccc2c(c1Cl)CCN2C(=O)Nc1cccnc1 | 5010 nM | 63.1 nM | 
CC(=O)c1cc2c(cc1C(F)(F)F)N(C(=O)Nc1cccnc1)CC2 | 3160 nM | 50.1 nM | 
CC(C)c1cc2c(cc1Cl)N(C(=O)Nc1cccnc1)CC2 | 2000 nM | 20 nM | 
Cc1cc2c(cc1Cl)CCN2C(=O)Nc1cccnc1 | 398 nM | 10 nM | 
CCOc1cc2c(cc1Cl)N(C(=O)Nc1cccnc1)CC2 | 3980 nM | 25.1 nM | ED50 [3]: 3.4 mg/kg
CC(C)c1cc2c(cc1C(F)(F)F)N(C(=O)Nc1cccnc1)CC2 | > 6310 nM | 25.1 nM | 
CC(C)(C)c1ccc2c(c1Cl)CCN2C(=O)Nc1cccnc1 | 631 nM | 39.8 nM | 

Further molecules by falling Ki [2], results first:

Ki [1] | Ki [2] | Structure (SMILES) | other results
2510 nM | 15.8 nM | CSc1cc2c(cc1C#N)N(C(=O)Nc1cccnc1)CC2 | 
1580 nM | 12.6 nM | COc1cc2c(cc1Br)N(C(=O)Nc1cccnc1)CC2 | ED50 [3]: 1.8 mg/kg
3980 nM | 12.6 nM | COc1cc2c(cc1C(F)(F)C(F)(F)F)N(C(=O)Nc1cccnc1)CC2 | 
1580 nM | 6.31 nM | CCOc1cc2c(cc1C(F)(F)F)N(C(=O)Nc1cccnc1)CC2 | Change [5]: 5%; Change [6]: 31%; Change [7]: 33%; Change [8]: 24%; Change [9]: 31%; Change [10]: 3%; Change [11]: 3%; Change [12]: 4%; Change [13]: 1%; Change [14]: 0%; ED50 [3]: 1 mg/kg
> 6310 nM | 6.31 nM | CCCSc1cc2c(cc1C(F)(F)F)N(C(=O)Nc1cccnc1)CC2 | Ki [4]: 15.8 nM
398 nM | 5.01 nM | CCc1cc2c(cc1Cl)N(C(=O)Nc1cccnc1)CC2 | 
31.6 nM | 3.98 nM | Cc1c(Cl)cc2c(c1Cl)CCN2C(=O)Nc1cccnc1 | 
63.1 nM | 3.98 nM | Cc1cc2c(cc1Br)N(C(=O)Nc1cccnc1)CC2 | 
2510 nM | 3.98 nM | CSc1cc2c(cc1C(F)(F)C(F)(F)F)N(C(=O)Nc1cccnc1)CC2 | ED50 [3]: 5 mg/kg; Ki [4]: 31.6 nM
1580 nM | 3.16 nM | CC(C)Oc1cc2c(cc1C(F)(F)F)N(C(=O)Nc1cccnc1)CC2 | ED50 [3]: 1.4 mg/kg; Ki [4]: 3.98 nM
100 nM | 3.16 nM | O=C(Nc1cccnc1)N1CCc2cc(I)c(Cl)cc21 | 
63.1 nM | 2.51 nM | CSc1c(Cl)cc2c(c1Cl)CCN2C(=O)Nc1cccnc1 | 
501 nM | 2 nM | CSc1cc2c(cc1Br)N(C(=O)Nc1cccnc1)CC2 | Change [15]: 0%; Change [7]: 24%; Change [16]: 38%; Change [17]: 53%; Change [18]: 29%; Change [19]: 28%; Change [11]: 0%; Change [20]: 3%; Change [12]: 2%; Change [14]: 4%; Change [21]: 6%; Change [22]: 5%; ED50 [3]: 3 mg/kg
